Experimental data reported in ChEMBL document CHEMBL1828576, “Synthesis of new six- and seven-membered 1-N-iminosugars as promising glycosidase inhibitors” (Bioorg Med Chem, 2011).
Calls of active or inactive are those of the source. The calls are words filed in the database; no cut-off is given here.

Legend:
[1] = Inhibition of sweet almond beta-glucosidase; set-up: species or system Prunus dulcis
Summary of the method: (§1)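 Each enzyme was pre-incubated with inhibitor (10 µM to 1000 µM) at its optimal pH for 1 h at 37 °C. Hydrolysis was initiated with 2 mM p-nitrophenyl glycopyranoside substrate prepared in 0.025 M citrate, pH 4.0, and quenched with 0.05 M borate, pH 9.8. p-Nitrophenol was read at 405 nm, with controls lacking inhibitor run in parallel. Ki and mode of inhibition were derived from Lineweaver–Burk plots.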

[2] = Inhibition of baker's yeast alpha-glucosidase assessed as residual hydrolysis of p-nitrophenyl-alpha-D-glucopyranoside pre-incubated for 1 hr by spectrometric analysis; set-up: species or system Saccharomyces cerevisiae; summary of the method: as §1
[3] = test system: Canavalia ensiformis; test: Inhibition of jack bean N-acetyl-beta-D-glucosaminidase assessed as p-nitrophenol release at 1 mM pre-incubated for 1 hr by spectrometric analysis; summary of the method: as §1
[4] = test system: Canavalia ensiformis; test: Inhibition of jack bean N-acetyl-beta-D-glucosaminidase assessed as p-nitrophenol release at 1 mM pre-incubated for 1 hr by Lineweaver-Burk plot analysis; summary of the method: as §1
[5] = test system: Canavalia ensiformis; test: Inhibition of jack bean alpha-mannosidase assessed as residual hydrolysis of p-nitrophenyl-alpha-D-mannopyranoside at 1 mM pre-incubated for 1 hr by Lineweaver-Burk plot analysis; summary of the method: as §1
[6] = test system: Prunus dulcis; test: Inhibition of almond seed beta-glucosidase assessed as residual hydrolysis of p-nitrophenyl-beta-D-glucopyranoside at 1 mM pre-incubated for 1 hr by Lineweaver-Burk plot analysis; summary of the method: as §1
[7] = Inhibition of baker's yeast alpha-glucosidase assessed as residual hydrolysis of p-nitrophenyl-alpha-D-glucopyranoside pre-incubated for 1 hr by Lineweaver-Burk plot analysis; set-up: species or system Saccharomyces cerevisiae; summary of the method: as §1
[8] = test system: Prunus dulcis; test: Inhibition of almond seed beta-galactosidase assessed as residual hydrolysis of p-nitrophenyl-beta-D-galactopyranoside at 1 mM pre-incubated for 1 hr by Lineweaver-Burk plot analysis; summary of the method: as §1
[9] = test system: Geobacillus toebii; test: Inhibition of Geobacillus toebii BK1 alpha-galactosidase assessed as residual hydrolysis of p-nitrophenyl-alpha-D-galactopyranoside at 1 mM pre-incubated for 1 hr by Lineweaver-Burk plot analysis
Summary of the method: (§2)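 The enzyme was pre-incubated with inhibitor (10 µM to 1000 µM) for 1 h at 60 °C at the enzyme's optimal pH. The reaction was started with 2 mM p-nitrophenyl glycopyranoside made up in 0.025 M citrate buffer, pH 4.0. It was stopped with 0.05 M borate buffer, pH 9.8, and released p-nitrophenol was read at 405 nm against inhibitor-free controls. Ki and inhibition type came from Lineweaver–Burk plots.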

[10] = Inhibition of Geobacillus toebii BK1 alpha-galactosidase assessed as residual hydrolysis of p-nitrophenyl-alpha-D-galactopyranoside pre-incubated for 1 hr by spectrometric analysis; summary of the method: as §2
[11] = test system: Geobacillus toebii; test: Competitive inhibition of Geobacillus toebii BK1 alpha-galactosidase assessed as residual hydrolysis of p-nitrophenyl-alpha-D-galactopyranoside pre-incubated for 1 hr by Lineweaver-Burk plot analysis; summary of the method: as §2
[12] = test system: Saccharomyces cerevisiae; test: Inhibition of baker's yeast alpha-glucosidase assessed as residual hydrolysis of p-nitrophenyl-alpha-D-glucopyranoside at 1 mM pre-incubated for 1 hr by Lineweaver-Burk plot analysis; summary of the method: as §1
[13] = Inhibition of Geobacillus toebii BK1 alpha-galactosidase assessed as residual hydrolysis of p-nitrophenyl-alpha-D-galactopyranoside pre-incubated for 1 hr by Lineweaver-Burk plot analysis; summary of the method: as §2

Ki [1] [µM]	IC50 [2] [µM]	inhibition [3] [%]	inhibition [4]	inhibition [5]	inhibition [6]	Ki [7] [µM]	inhibition [8]	inhibition [9]	IC50 [10] [µM]	inhibition [11]	inhibition [12]	Ki [13] [µM]	Compound
0.11													OC[C@H]1CNC[C@@H](O)[C@@H]1O [AFEGOSTAT]
	675	< 50	inactive	inactive	inactive	131	inactive	inactive					OCC[C@@H]1CNC[C@H](O)[C@@H](O)[C@@H]1O
		< 50	inactive	inactive	inactive		inactive		50	Active	inactive	54	CN1C[C@@H](CCO)[C@@H](O)[C@H](O)C1
		< 50	inactive	inactive	inactive		inactive		65	Active	inactive	66	OCC[C@@H]1CNC[C@@H](O)[C@@H]1O
